Data as given in ChEMBL document CHEMBL3997773, “Synthesis of C-4-Substituted Steviol Derivatives and Their Inhibitory Effects against Hepatitis B Virus” (J Nat Prod, 2016).
Activity calls are given as the source filed them. The calls are words filed in the database; no cut-off is given here.

How the values were obtained:
[1] = Antiviral activity against Hepatitis B virus subtype adw2 infected in human HuH7 cells assessed as inhibition of HBsAg secretion by EIA; format: functional, cell-based; conditions: Huh-7
[2] = Cytotoxicity against human HepG2.2.15 cells assessed as reduction in cell viability after 3 days by MTS assay; conditions: read-out: TC50
[3] = Antiviral activity against Hepatitis B virus in human HepG2.2.15 cells assessed as inhibition of viral DNA replication by RT-PCR method
[4] = Antiviral activity against Hepatitis B virus subtype adw2 infected in human HepG2.2.15 cells assessed as inhibition of HBeAg secretion by EIA
[5] = Selectivity index, ratio of TC50 for human HepG2.2.15 cells to IC50 for Hepatitis B virus subtype adw2 infected in human HuH7 cells assessed as inhibition of HBsAg secretion
[6] = Selectivity index, ratio of TC50 for human HepG2.2.15 cells to IC50 for Hepatitis B virus subtype adw2 infected in human HepG2.2.15 cells assessed as inhibition of HBeAg secretion
[7] = Selectivity index, ratio of TC50 for human HepG2.2.15 cells to IC50 for Hepatitis B virus subtype adw2 infected in human HuH7 cells assessed as inhibition of viral DNA replication
[8] = tested on: Hepatitis B virus subtype adw2; test: (§1) Antiviral activity against Hepatitis B virus subtype adw2 infected in human HuH7 cells assessed as inhibition of viral DNA replication by RT-PCR method; format: functional, cell-based
[9] = tested on: Hepatitis B virus subtype adw2; test: Antiviral activity against Hepatitis B virus subtype adw2 infected in human HepG2.2.15 cells assessed as inhibition of HBsAg secretion by EIA
[10] = tested on: Hepatitis B virus subtype adw2; test: Antiviral activity against Hepatitis B virus subtype adw2 infected in human HepG2.2.15 cells assessed as inhibition of HBeAg secretion by EIA
[11] = Antiviral activity against Hepatitis B virus in human HepG2.2.15 cells assessed as inhibition of HBsAg secretion by EIA
[12] = Antiviral activity against Hepatitis B virus subtype adw2 in human HepG2.2.15 cells assessed as inhibition of viral DNA replication by RT-PCR method
[13] = as §1; format: functional, cell-based; conditions: Huh-7
[14] = Antiviral activity against Hepatitis B virus subtype adw2 infected in human HuH7 cells assessed as reduction in HBcAg level at 5 ug/ml after 2 days by immunoblot method relative to control; format: functional
Outline: (§2)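 Huh7 cells were transfected with pHBV1.2 (1.2-fold HBV adw2 genome) for 2 days, then exposed to 2.5, 5 or 10 μg/mL for another 2 days. Whole-cell protein was extracted with protease inhibitors. SHBs, HBcAg and HBx were detected by immunoblot, with α-tubulin for comparison.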

[15] = Antiviral activity against Hepatitis B virus subtype adw2 infected in human HuH7 cells assessed as reduction in HBx level at 5 ug/ml after 2 days by immunoblot method relative to control; format: functional; outline: as §2
[16] = tested on: Hepatitis B virus subtype adw2; test: Antiviral activity against Hepatitis B virus subtype adw2 infected in human HuH7 cells assessed as inhibition of viral DNA replication at 10 uM after 2 days by RT-PCR method; format: functional, cell-based
Outline: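 Huh7 cells transfected with pHBV1.2, a plasmid carrying 1.2-fold of the HBV adw2 genome, for 2 days, then treated for another 2 days. Secreted viral particles were isolated from the culture medium and extracellular HBV DNA quantified by real-time PCR against untreated or vehicle controls; n = 3.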

C=C1C[C@@]23CC[C@H]4[C@@](C)(CCC[C@@]4(C)NC(=O)c4ccc(C#N)cc4)[C@@H]2CC[C@]1(O)C3
IC50 [1]: 8.3 µM
CC50 at 72 h [2]: 125 µM
IC50 [3]: 9 µM
IC50 [4]: 13.6 µM
selectivity ratio [5]: 15.1
selectivity ratio [6]: 9.2
selectivity ratio [7]: 13.9

C=C1C[C@@]23CC[C@H]4[C@@](C)(CCC[C@@]4(C)NC(=O)c4ccc(Cl)cc4)[C@@H]2CC[C@]1(O)C3
inhibition [8]: Active
inhibition [9]: Active
inhibition [10]: Active

C=C1C[C@@]23CC[C@H]4[C@@](C)(CCC[C@@]4(C)NC(=O)Nc4ccc(Br)cc4)[C@@H]2CC[C@]1(O)C3
inhibition [9]: Active
inhibition [10]: Active

C=C1C[C@@]23CC[C@H]4[C@@](C)(CCC[C@@]4(C)NC(=O)Nc4ccc(C)cc4)[C@@H]2CC[C@]1(O)C3
IC50 [11]: 59.6 µM

C=C1C[C@@]23CC[C@H]4[C@@](C)(CCC[C@@]4(C)NC(=O)c4ccccc4)[C@@H]2CC[C@]1(O)C3
inhibition [8]: Active
inhibition [9]: Active
inhibition [10]: Active

C=C1C[C@@]23CC[C@H]4[C@@](C)(CCC[C@@]4(C)NC(=O)Nc4ccc(OC)cc4)[C@@H]2CC[C@]1(O)C3
IC50 [11]: 11.7 to 14 µM
IC50 [4]: 7.7 to 13.6 µM
IC50 [12]: 14.7 µM

C=C1C[C@@]23CC[C@H]4[C@@](C)(CCC[C@@]4(C)NC(=O)Nc4ccc(OC)c(OC)c4)[C@@H]2CC[C@]1(O)C3
IC50 [11]: 11.7 to 14 µM
IC50 [4]: 7.7 to 13.6 µM
IC50 [12]: 14.3 µM

C=C1C[C@@]23CC[C@H]4[C@@](C)(CCC[C@@]4(C)NC(C)=O)[C@@H]2CC[C@]1(O)C3
inhibition [8]: Active
inhibition [9]: Active
inhibition [10]: Active

C=C1C[C@@]23CC[C@H]4[C@@](C)(CCC[C@@]4(C)NC(=O)c4ccc(C)cc4)[C@@H]2CC[C@]1(O)C3
inhibition [8]: Active
inhibition [9]: Active
inhibition [10]: Active

C=C1C[C@@]23CC[C@H]4[C@@](C)(CCC[C@@]4(C)NC(=O)Nc4ccc(Cl)cc4)[C@@H]2CC[C@]1(O)C3
IC50 [1]: 8 µM
IC50 [4]: 5 µM
IC50 [12]: 4.5 µM
selectivity ratio [7]: 6.6

C=C1C[C@@]23CC[C@H]4[C@@](C)(CCC[C@@]4(C)C(=O)O)[C@@H]2CC[C@]1(O)C3 [STEVIOL]
IC50 [1]: 20.8 µM
IC50 [13]: 19.9 µM
CC50 at 72 h [2]: 474 µM
IC50 [4]: 16.6 µM
selectivity ratio [5]: 22.8
selectivity ratio [6]: 28.6
selectivity ratio [7]: 23.8

C=C1C[C@@]23CC[C@H]4[C@@](C)(CCC[C@@]4(C)NC(=O)CCC)[C@@H]2CC[C@]1(O)C3
inhibition [9]: Active
inhibition [10]: Active

C=C1C[C@@]23CC[C@H]4[C@@](C)(CCC[C@@]4(C)N=C=O)[C@@H]2CC[C@]1(O)C3
IC50 [13]: 30 µM
CC50 at 72 h [2]: 337 µM
IC50 [11]: 19.1 µM
IC50 [4]: 28.5 µM
selectivity ratio [5]: 17.6
selectivity ratio [6]: 11.8
selectivity ratio [7]: 11.2

C=C1C[C@@]23CC[C@H]4[C@@](C)(CCC[C@@]4(C)NC(=O)CCCC)[C@@H]2CC[C@]1(O)C3
inhibition [8]: Active
inhibition [9]: Active
inhibition [10]: Active

C=C1C[C@@]23CC[C@H]4[C@@](C)(CCC[C@@]4(C)NC(=O)c4ccc(Br)cc4)[C@@H]2CC[C@]1(O)C3
inhibition [8]: Active
inhibition [9]: Active
inhibition [10]: Active

C=C1C[C@@]23CC[C@H]4[C@@](C)(CCC[C@@]4(C)NC(=O)c4cccs4)[C@@H]2CC[C@]1(O)C3
inhibition [8]: Active
inhibition [9]: Active
inhibition [10]: Active

C=C1C[C@@]23CC[C@H]4[C@@](C)(CCC[C@@]4(C)NC(=O)CC)[C@@H]2CC[C@]1(O)C3
inhibition [9]: Active
inhibition [10]: Active

C=C1C[C@@]23CC[C@H]4[C@@](C)(CCC[C@@]4(C)NC(=O)c4ccc(OC)cc4)[C@@H]2CC[C@]1(O)C3
inhibition [8]: Active
inhibition [9]: Active
inhibition [10]: Active

C=C1C[C@@]23CC[C@H]4[C@@](C)(CCC[C@@]4(C)NC(=O)c4ccc(I)cc4)[C@@H]2CC[C@]1(O)C3
CC50 at 72 h [2]: 413 µM
IC50 [11]: 14.2 µM
IC50 [3]: 21.9 µM
IC50 [4]: 23.9 µM
selectivity ratio [5]: 29.1
selectivity ratio [6]: 17.3
selectivity ratio [7]: 18.8

C=C1C[C@@]23CC[C@H]4[C@@](C)(CCC[C@@]4(C)NC(=O)Nc4cc(OC)c(OC)c(OC)c4)[C@@H]2CC[C@]1(O)C3
IC50 [11]: 11.7 to 14 µM
IC50 [4]: 7.7 to 13.6 µM
IC50 [12]: 6.3 µM

Nc1ccn([C@@H]2CS[C@H](CO)O2)c(=O)n1 [LAMIVUDINE]
fold change (FC) [14]: 0.21
fold change (FC) [15]: 0.17
CC50 at 72 h [2]: 2360 µM
IC50 [3]: 108 µM
selectivity ratio [7]: 22

C=C1C[C@@]23CC[C@H]4[C@@](C)(CCC[C@@]4(C)N)[C@@H]2CC[C@]1(O)C3
CC50 at 72 h [2]: 169 µM
IC50 [11]: 30.7 µM
IC50 [3]: 35.8 µM
IC50 [4]: 31.2 µM
selectivity ratio [5]: 5.5
selectivity ratio [6]: 5.4
selectivity ratio [7]: 4.7

O=c1[nH]cc(F)c(=O)[nH]1 [FLUOROURACIL]
CC50 at 72 h [2]: 228 µM

C=C1C[C@@]23CC[C@H]4[C@@](C)(CCC[C@@]4(C)NC(=O)c4ccc(F)cc4)[C@@H]2CC[C@]1(O)C3
inhibition [8]: Active
inhibition [9]: Active
inhibition [10]: Active

COc1ccc(C[C@H]2NC[C@H](O)[C@H]2OC(C)=O)cc1
inhibition [16]: inactive

C=C1C[C@@]23CC[C@H]4[C@@](C)(CCC[C@@]4(C)NC(=O)Nc4ccccc4)[C@@H]2CC[C@]1(O)C3
IC50 [1]: 33.5 µM

C=C1C[C@@]23CC[C@H]4[C@@](C)(CCC[C@@]4(C)NC(=O)Nc4ccc(F)cc4)[C@@H]2CC[C@]1(O)C3
inhibition [9]: Active
inhibition [10]: Active

C=C1C[C@@]23CC[C@H]4[C@@](C)(CCC[C@@]4(C)NC(=O)c4ccc(OCC)cc4)[C@@H]2CC[C@]1(O)C3
IC50 [1]: 2.7 µM
CC50 at 72 h [2]: 56.3 µM
IC50 [3]: 4 µM
IC50 [4]: 3.4 µM
selectivity ratio [5]: 20.9
selectivity ratio [6]: 16.6
selectivity ratio [7]: 14.1

C=C1C[C@@]23CC[C@H]4[C@@](C)(CCC[C@@]4(C)NC(=O)c4ccc(CC)cc4)[C@@H]2CC[C@]1(O)C3
inhibition [8]: Active
inhibition [9]: Active
inhibition [10]: Active

C=C1C[C@@]23CC[C@H]4[C@@](C)(CCC[C@@]4(C)NC(=O)CCCCC)[C@@H]2CC[C@]1(O)C3
inhibition [8]: Active
inhibition [9]: Active
inhibition [10]: Active
